The nature of assay [1]: Her2 expression decrease, cell viability multiplex – SKBR3 breast tumor cells, AlphaScreen, ATP viability, primary screen (AID 461).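 On Her2 level: lower value means less Her2 protein in the cells.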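 On viability: percent of carrier control wells set as 100% viability.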 Conditions: SKBR3 Her2 protein level, 18-24 h, measured here: SKBR3 viability, ATP luminescence, at 10 µM. Background: Bead proximity is the source of the signal in Alpha formats.
For assay [2], the target named is Receptor tyrosine-protein kinase erbB-2 (Homo sapiens) (UniProt P04626). The description is as above. The following applies: 18-24 h, at 10 µM, stronger effect = lower value.
Assay [3] is described as follows: reduced viability of SK-BR-3 breast cancer cells – cell-based, 24 h, human, pilot screen (AID 572;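 active means viability at or below 10% of carrier control in both of two separate runs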;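 further: compound exposure lasted between 18 and 24 h rather than exactly 24 h; 100% = carrier-treated control wells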). The following applies: SK-BR-3 viability, CellTiter-Glo luminescence, at 10 µM, stronger effect = lower value. Background: Cellular ATP, detected with luciferase, serves as a proxy for viable cell number.
Assay [4] can be described thus: HUVEC growth inhibition – cell-based, human, primary screen (AID 575;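 active means viability at or below 30% in both replicate assays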;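 further: 100% = median of untreated cell wells with 0.1% DMSO on each plate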). Conditions: HUVEC proliferation, CellTiter-Glo luminescence, 72 h; at 10 µM; stronger effect = lower value. In outline: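 Assay system: Primary human umbilical vein endothelial cells | Quantity: 1250 cells per well | Medium: Supplemented EBM, 2% fetal bovine serum | Detection: CellTiter-Glo luminescence measuring cellular ATP | Read-out: % viability vs DMSO wells | Plate: Collagen-coated 384-well format | Times: 72 h exposure, 37 °C, 5% CO2, 30 min RT equilibration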

Assay [5] is described as follows: H69AR cell proliferation blockers – human, duplicate replicates, primary screen (AID 580;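 active means viability at or under a set limit in both replicates, limit being median viability minus 3 SD, cut at about 48% in these data, passing the limit was not always enough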;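 further: 100% = mean luminescence of untreated wells and 0% = no signal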). Conditions: H69AR lung tumor cells viability, ATP luminescence, 72 h; at 10 µM; stronger effect = lower value.
The nature of assay [6]: MRP1 drug-resistance reversers in H69AR cells – cell-based, doxorubicin co-treatment, pilot screen (AID 601;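 active means viability loss from added drug above about 55%, and viability with drug at most 40%, in both replicates, limit read from the data, passing the limit was not always enough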). The following applies: CellTiter-Glo, 72 h, at 10 µM; for differential viability (reversal): stronger effect = higher value.
Assay [7] in a line: yeast transport mutant growth inhibition pilot in 384-well plates, post-Golgi transport modulator project (AID 636; in the data active means inhibition above about 31%). The following applies: absorbance 615 nm, about 18 h, stronger effect = higher value.
The nature of assay [8]: growth suppression of yeast trafficking mutant, preliminary HTS, modulators of trafficking downstream of Golgi apparatus project, 1536-format plate, OD 615 nm (AID 637; in the data active means inhibition above about 30%). Conditions: yeast transport mutant growth, absorbance 615 nm, 18 h; stronger effect = higher value.
The mark [9] stands for this setting: H69AR cells + 2 uM doxorubicin, measured here: viability with 2 uM doxorubicin, stronger effect = lower value.
The mark [10] stands for this setting: H69AR cells, compound alone cytotoxicity.

Calls of active or inactive are those of the source.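 How the source made its calls, unless noted: active means Her2 level under about 52% in both replicate screens, with viability over 70% of control (limit read from the data); inconclusive means Her2 under the limit in one screen only, or viability under 70%; inactive means Her2 level above the set limit.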

Receptor tyrosine-protein kinase erbB-2 (Homo sapiens), sequence (P04626 whole entry, looked up): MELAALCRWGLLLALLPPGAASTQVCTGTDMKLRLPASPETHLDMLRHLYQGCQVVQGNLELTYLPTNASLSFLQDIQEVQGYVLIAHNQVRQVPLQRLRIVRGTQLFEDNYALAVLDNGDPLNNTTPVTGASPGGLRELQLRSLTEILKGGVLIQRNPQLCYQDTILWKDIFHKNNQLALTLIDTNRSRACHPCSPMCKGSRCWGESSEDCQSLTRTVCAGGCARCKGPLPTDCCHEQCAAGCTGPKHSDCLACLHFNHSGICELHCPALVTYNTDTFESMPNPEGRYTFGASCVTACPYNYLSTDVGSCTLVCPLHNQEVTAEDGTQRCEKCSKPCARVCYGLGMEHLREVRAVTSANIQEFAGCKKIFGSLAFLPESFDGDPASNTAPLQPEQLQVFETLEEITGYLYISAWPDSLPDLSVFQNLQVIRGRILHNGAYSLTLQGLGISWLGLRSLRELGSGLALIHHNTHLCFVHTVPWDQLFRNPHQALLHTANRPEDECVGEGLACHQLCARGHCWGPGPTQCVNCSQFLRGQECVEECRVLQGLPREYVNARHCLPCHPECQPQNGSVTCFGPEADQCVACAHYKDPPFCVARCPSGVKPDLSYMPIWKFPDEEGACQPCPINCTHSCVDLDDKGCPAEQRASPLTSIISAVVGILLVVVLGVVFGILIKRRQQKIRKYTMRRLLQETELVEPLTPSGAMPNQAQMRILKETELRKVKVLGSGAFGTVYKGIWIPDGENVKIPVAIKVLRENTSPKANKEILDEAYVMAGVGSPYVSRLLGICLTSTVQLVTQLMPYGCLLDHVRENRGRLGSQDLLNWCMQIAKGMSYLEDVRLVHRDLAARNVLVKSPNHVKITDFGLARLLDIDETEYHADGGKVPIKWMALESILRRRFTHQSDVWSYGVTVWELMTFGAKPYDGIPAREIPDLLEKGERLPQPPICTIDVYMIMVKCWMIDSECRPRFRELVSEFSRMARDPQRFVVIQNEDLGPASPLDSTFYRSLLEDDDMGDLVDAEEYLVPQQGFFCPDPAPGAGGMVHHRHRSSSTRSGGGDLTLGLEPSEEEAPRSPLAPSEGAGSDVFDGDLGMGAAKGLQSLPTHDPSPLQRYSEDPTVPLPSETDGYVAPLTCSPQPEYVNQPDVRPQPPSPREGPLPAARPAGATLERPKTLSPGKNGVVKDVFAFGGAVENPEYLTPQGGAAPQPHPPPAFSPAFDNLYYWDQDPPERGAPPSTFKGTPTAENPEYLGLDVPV

As a reminder, the viability is a read-out of living cells in per cent, often relative to untreated cells. Usually inhibition stands for the change of the read-out against control, counted positive when it falls. Regarding `CC(=O)c1ccc(Oc2cc(C)nc(-n3nc(C)cc3C)n2)cc1`, the viability in assay [1] was 107%; in assay [3], 107% (inactive); in assay [4], 51.7% (inactive); in assay [5], 29.4% (active); in assay [6] (setting [9]) it was 66.2%; in assay [6] (setting [10]), 29.4%. In assay [2], the Her2 level was 96% (inactive). The differential viability (reversal) in assay [6] (H69AR cells + 2 uM doxorubicin) was -36.8% (inactive). For the same molecule, the figures for the inhibition in assay [7] and in assay [8] were -5.87% (inactive) and -2.1% (inactive), respectively.

For the molecule `CCOC(=O)c1cnn(-c2cc(C)c3cc(C)cc(C)c3n2)c1N`, the viability in assay [1] is 88.5%; in assay [3], 88.5% (inactive); in assay [4], 95.5% (inactive); in assay [5], 82.5% (inactive); in assay [6] (setting [9]) it was 84.6%; in assay [6] (setting [10]), 82.5%. Further, in assay [2], the Her2 level is 104% (inactive). The differential viability (reversal) in assay [6] (H69AR cells + 2 uM doxorubicin) is -2.12% (inactive). The inhibition in assay [7] was 1.82% (inactive); in assay [8] it was -8.89% (inactive).

As for `COc1cccc(CNc2nc3nc(C)c(Cl)c(C)n3n2)c1`, the viability was 86.5% in assay [1]; 86.5% (inactive) in assay [3]; 95.1% (inactive) in assay [4]; 83.6% (inactive) in assay [5]; 83.3% in assay [6] (setting [9]); 83.6% in assay [6] (setting [10]). In assay [2], the Her2 level was 99.5% (inactive). In assay [6] (H69AR cells + 2 uM doxorubicin), the differential viability (reversal) is 0.33% (inactive). Also, the figures for the inhibition in assay [7] and in assay [8] were -4.93% (inactive) and -2.38% (inactive), respectively.

`COC(=O)Cc1csc(N)n1`: the viability in assay [1] was 95%; in assay [3], 95% (inactive); in assay [4] it was 90.1% (inactive); in assay [5] it was 93% (inactive); in assay [6] (setting [9]), 88.2%; in assay [6] (setting [10]), 93%. The Her2 level in assay [2] was 82.5% (inactive). In addition, the differential viability (reversal) in assay [6] (H69AR cells + 2 uM doxorubicin) is 4.79% (inactive). Further, the inhibition in assay [7] is 0.92% (inactive); in assay [8], -3.27% (inactive).

`CC(C)COc1nc2ccccc2nc1C(C#N)C(=O)NC1CCCCC1` (stereo not given): the viability in assay [1] was 99%; in assay [3], 99% (inactive); in assay [4] it was 80% (inactive); in assay [5], 84.9% (inactive); in assay [6] (setting [9]) it was 105%; in assay [6] (setting [10]), 84.9%. Besides, the Her2 level in assay [2] was 105% (inactive). The differential viability (reversal) in assay [6] (H69AR cells + 2 uM doxorubicin) is -20.3% (inactive). Further, the inhibition in assay [7] is -4.67% (inactive); in assay [8], 31% (active).

Consider `Cc1ccc(Cn2c(SCCN3CCCCC3)nc3c2c(=O)[nH]c(=O)n3C)cc1`, for which the viability in assay [1] is 94.5%; in assay [3] it was 94.5% (inactive); in assay [4] it was 84.1% (inactive); in assay [5] it was 81.7% (inactive); in assay [6] (setting [9]) it was 84.8%; in assay [6] (setting [10]), 81.7%. Besides, the Her2 level in assay [2] was 104% (inactive). The differential viability (reversal) in assay [6] (H69AR cells + 2 uM doxorubicin) is -3.14% (inactive). The inhibition is -7.6% (inactive) in assay [7] and -6.83% (inactive) in assay [8].

For the molecule `CCn1c(=O)c(=O)[nH]c2cc(C(=O)N3CCN(c4ccccc4F)CC3)ccc21`, the viability in assay [1] was 110%; in assay [3], 110% (inactive); in assay [4] it was 97.1% (inactive); in assay [5], 98.9% (inactive); in assay [6] (setting [9]), 93.3%; in assay [6] (setting [10]), 98.9%. The Her2 level in assay [2] is 91.5% (inactive). Further, the differential viability (reversal) in assay [6] (H69AR cells + 2 uM doxorubicin) was 5.58% (inactive). For the same molecule, the inhibition in assay [7] is 0.14% (inactive); in assay [8] it was -0.16% (inactive).

As to `CC(NO)C(C)(C)NO` (stereo not given), the viability in assay [1] was 92%; in assay [3], 92% (inactive); in assay [4] it was 92.3% (inactive); in assay [5] it was 100% (inactive); in assay [6] (setting [9]) it was 89.2%; in assay [6] (setting [10]) it was 100%. The Her2 level in assay [2] is 101% (inactive). The differential viability (reversal) in assay [6] (H69AR cells + 2 uM doxorubicin) is 11.2% (inactive). In addition, the inhibition in assay [7] is -2.67% (inactive); in assay [8], 12.1% (inactive).

As to `COc1ccc(-n2c(COc3ccccc3)nnc2SCc2ccc(C#N)cc2)cc1`, the viability is 88% in assay [1]; 88% (inactive) in assay [3]; 81% (inactive) in assay [4]; 76.4% (inactive) in assay [5]; 54.1% in assay [6] (setting [9]); 76.4% in assay [6] (setting [10]). Moreover, in assay [2], the Her2 level is 93% (inactive). In addition, in assay [6] (H69AR cells + 2 uM doxorubicin), the differential viability (reversal) was 22.4% (inactive). In addition, the figures for the inhibition in assay [7] and in assay [8] were 0% (inactive) and -7.82% (inactive), respectively.

On to `CN(CCc1ccccn1)C(=O)CCNC(=O)Cn1cnc2ccccc2c1=O`, for which the viability in assay [1] was 99.5%; in assay [3], 99.5% (inactive); in assay [4], 88.9% (inactive); in assay [5], 96.4% (inactive); in assay [6] (setting [9]) it was 82.5%; in assay [6] (setting [10]) it was 96.4%. Also, the Her2 level in assay [2] was 97.5% (inactive). Besides, in assay [6] (H69AR cells + 2 uM doxorubicin), the differential viability (reversal) is 13.9% (inactive). The inhibition in assay [7] is -2.86% (inactive); in assay [8], -1.9% (inactive).

Consider `O=C1CC(c2ccc(F)c(Br)c2)C2=C(CCCC2=O)N1` (stereo not given), for which the viability in assay [1] is 102%; in assay [3], 102% (inactive); in assay [4], 84.6% (inactive); in assay [5], 102% (inactive); in assay [6] (setting [9]), 96.1%; in assay [6] (setting [10]) it was 102%. In addition, the Her2 level in assay [2] was 85.5% (inactive). Besides, the differential viability (reversal) in assay [6] (H69AR cells + 2 uM doxorubicin) was 5.7% (inactive). The inhibition was -3.95% (inactive) in assay [7] and -4.67% (inactive) in assay [8].

For the molecule `CCOC(=O)CSc1nnc([C@H](CC(C)C)NC(=O)OC(C)(C)C)o1`, the viability in assay [1] was 109%; in assay [3] it was 109% (inactive); in assay [4], 94% (inactive); in assay [5] it was 94.6% (inactive); in assay [6] (setting [9]), 95.5%; in assay [6] (setting [10]), 94.6%. Moreover, the Her2 level in assay [2] was 106% (inactive). The differential viability (reversal) in assay [6] (H69AR cells + 2 uM doxorubicin) was -0.88% (inactive). Further, the inhibition in assay [7] is -3.6% (inactive); in assay [8] it was -3.71% (inactive).

Take `CCOC(=O)C1=C(CC)Nc2ccccc2N=C1NC(=O)Cn1cnc2ccccc2c1=O`: the viability in assay [1] was 96%; in assay [3] it was 96% (inactive); in assay [4], 97.1% (inactive); in assay [5] it was 103% (inactive); in assay [6] (setting [9]) it was 82.3%; in assay [6] (setting [10]), 103%. Besides, the Her2 level in assay [2] is 80.5% (inactive). Besides, in assay [6] (H69AR cells + 2 uM doxorubicin), the differential viability (reversal) is 20.2% (inactive). Moreover, the inhibition is -5.07% (inactive) in assay [7] and 2.9% (inactive) in assay [8].

Take `O=C(COC(=O)C1CC1)c1c[nH]c2ccccc12`: the viability in assay [1] was 93.5%; in assay [3] it was 93.5% (inactive); in assay [4], 105% (inactive); in assay [5], 115% (inactive); in assay [6] (setting [9]), 100%; in assay [6] (setting [10]), 115%. For the same molecule, the Her2 level in assay [2] was 107% (inactive). In assay [6] (H69AR cells + 2 uM doxorubicin), the differential viability (reversal) was 14.9% (inactive). For the same molecule, the inhibition in assay [7] is 3.24% (inactive); in assay [8] it was -11.3% (inactive).
